Our source for the yeast fitness values is the RNAGym collection of RNA variant scans (doi:10.1126/science.aae0568).

To fix the notation:
B1: tRNA (parent)
chain: GUUCCGUUGGCGUAAUGGUAACGCGUCUCCCUCCUAAGGAGAAGACUGCGGGUUCGAGUCCCGUACGGAACG

Fewer inactive variants are shown than the library holds.

This data set covers variants of B1. The data set is described as follows: yeast fitness relative to wild type (ratio to wild type); higher = fitter; tRNA-Arg(CCU), competitive growth, 37 C, YPD. A digest of the protocol: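 Amplicons of the tRNA-Arg(CCU) gene were sequenced, 100-nucleotide paired-end, from the start population and from each end population of a pooled yeast competition. The competition, in six parallel replicates, lasted 24 hours in YPD at 37°C. Fitness relative to wild type was calculated from changes in genotype frequencies. Genotypes had to have ≥ 100 starting reads, and estimates < 0.5 were set to 0.5.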
In the case of GUUCCGUUGGCGUAAUGGUAACGCGUCUCCCUCCUACGGAGAAGACUGCGGGUUCGAGUCCCGUACGAAACG [A37C G68A], the yeast fitness turned out to be 0.729.

On to GUUCCGUUGGCGUAAUGGUAACGCGUCUCCCUCCUACGGAGAAGACUGCGGGUUCGAGUCCCGUACGUAACG [A37C G68U], for which the yeast fitness came to 0.761.

Regarding GUUCCGUUGGCGUAAUGGUAACGCGUCUCCCUCCUACGGAGAAGACUGCGAGUUCGAGUCCCGUACAGAACG [A37C G51A G67A], the yeast fitness was determined as 0.584.

Regarding GUUCCGUUGGCGUAAUGGUAACGCGUCUCCCUCCUACGGAGAAGACUGCGGGUUCAAGUCCCGUACGGUACG [A37C G56A A69U], the yeast fitness is 0.647.

As to GUUCCGUUGGCGUAAUGGUAACGCGUCUCCCUCCUAGGGUGAAGACUGCGGGUUCGACUCCCGUACGGAACG [A37G A40U G58C], the yeast fitness was determined as 0.729.

As to GUUCCGUUGGCGUAAUGGUAACGCGUCUCCCUCCUACGGAGAAGACGGCGGGUUCGAGUCCGGUACGAAACG [A37C U47G C62G G68A], the yeast fitness stood at 0.549.

Take GUUCCGUUGGCGUAAUGGUAACGCGUCUCCCUCCUACGGAGAAGACUGCGGCUUCGAGUGACGUAUGGAACG [A37C G52C C60G C61A C66U]: the yeast fitness is not above 0.5.

As for GUUCCGUUGGCGUAAUGGUAACGCGUCUCCCUCCUAGGGAGGAGACUGCGGGUUCGAGUCCCGUACGGAUCG [A37G A42G A70U], the yeast fitness amounted to 0.539.

For GUUCCGUUGGCGUAAUGGUAACGCGUCUCCCUCCUAGGGAGGAGACUGCGGGUUCGAGUCCCGUACGGAACG [A37G A42G], the yeast fitness is 0.838.

In the case of GUUCCGUUGGCGUAAUGGUAACGCGUCUCCCUCCUACGGAGAAGACUGCGGGUUGGAGUCCCGUACGCAACG [A37C C55G G68C], the yeast fitness was 0.556.

As to GUUCCGUUGGCGUAAUGGUAACGCGUCUCCCUCCUACGGACAAGGCUGCGGGUUCGAGUCCCGUACGGAACG [A37C G41C A45G], the yeast fitness is not above 0.5.

On to GUUCCGUUGGCGUAAUGGUAACGCGUCUCCCUCCUACCGAGAAGACUGCGGGUCCGAGUCUCGUACGGAACG [A37C G38C U54C C61U], for which the yeast fitness worked out at 0.678.

As for GUUCCGUUGGCGUAAUGGUAACGCGUCUCCCUCCUACGGAGAAGACUGCGGGUUCAAGUCCCGUACGGAACG [A37C G56A], the yeast fitness was found to be 0.829.

In the case of GUUCCGUUGGCGUAAUGGUAACGCGUCUCCCUCCUACGGAGAAGACUGUGGGUUCGAGUGCCGUACGGAACG [A37C C49U C60G], the yeast fitness was not above 0.5.

Turning to GUUCCGUUGGCGUAAUGGUAACGCGUCUCCCUCCUACGGAGAAGACCGCGGGUUCGAGUCCCGUACGGAACG [A37C U47C], the yeast fitness stood at 0.81.

Regarding GUUCCGUUGGCGUAAUGGUAACGCGUCUCCCUCCUACGGAGAAGACUGCGGGAUCGAGUCCCGUACGGAACG [A37C U53A], the yeast fitness stood at 0.632.

GUUCCGUUGGCGUAAUGGUAACGCGUCUCCCUCCUACGGAGAAGACUGGGGGUUCGAGUCCCGUCCGGAACG [A37C C49G A65C]: the yeast fitness was not above 0.5.

Turning to GUUCCGUUGGCGUAAUGGUAACGCGUCUCCCUCCUACGGAGAAGAUUGCGGGUUCGAGUCCCGUACGGAACG [A37C C46U], the yeast fitness is 0.946.

Regarding GUUCCGUUGGCGUAAUGGUAACGCGUCUCCCUCCUACGGAGAAGACUGCGGGUUCGAGUGCCGUAGGGAGCG [A37C C60G C66G A70G], the yeast fitness is not above 0.5.

Consider GUUCCGUUGGCGUAAUGGUAACGCGUCUCCCUCCUACGCAGAAGACUGUGGGUUCGAGUCCCGUACGGAACG [A37C G39C C49U], for which the yeast fitness is not above 0.5.

With GUUCCGUUGGCGUAAUGGUAACGCGUCUCCCUCCUACGCAGAAGACUGCGGGUUUGAGUCACGUACGGAACG [A37C G39C C55U C61A], the yeast fitness was 0.532.

As to GUUCCGUUGGCGUAAUGGUAACGCGUCUCCCUCCUACGGAGAAGACUGCGGGUCCGAGUCCCGUACGGAACG [A37C U54C], the yeast fitness worked out at 0.799.

With GUUCCGUUGGCGUAAUGGUAACGCGUCUCCCUCCUACGGAGAAGAUUGCGGGUUCGAGUCCCGUCCCGAACG [A37C C46U A65C G67C], the yeast fitness is not above 0.5.

Take GUUCCGUUGGCGUAAUGGUAACGCGUCUCCCUCCUAGGGUGAAGACUGCGGGUUAGAGUCCCGUACGGAACG [A37G A40U C55A]: the yeast fitness was found to be 0.829.

Regarding GUUCCGUUGGCGUAAUGGUAACGCGUCUCCCUCCUAGGGAGAAGCCUGCGGGUUCGAGUCCCGUACGGAACG [A37G A45C], the yeast fitness is 0.78.

As for GUUCCGUUGGCGUAAUGGUAACGCGUCUCCCUCCUACGGAGAAGACUGCGGGUUCGAGUCCCGUAGGGAACG [A37C C66G], the yeast fitness is 0.586.

As to GUUCCGUUGGCGUAAUGGUAACGCGUCUCCCUCCUACGGAGAAGACUGCGGGUUCGAGUCCCGUAUGGAACG [A37C C66U], the yeast fitness stood at 0.75.

As to GUUCCGUUGGCGUAAUGGUAACGCGUCUCCCUCCUACGGAGAAGACUGCGGGUUCGAGUCCUGUACGGAACG [A37C C62U], the yeast fitness came out at 0.913.

With GUUCCGUUGGCGUAAUGGUAACGCGUCUCCCUCCUACGGAGAAGACUGCGGGUUUGAGUCCCGUACGGAACG [A37C C55U], the yeast fitness is 0.769.

With GUUCCGUUGGCGUAAUGGUAACGCGUCUCCCUCCUACGGAGAAGACUGCGGGUUAGAGUCCCGUACGGAACG [A37C C55A], the yeast fitness amounted to 0.599.

As for GUUCCGUUGGCGUAAUGGUAACGCGUCUCCCUCCUACGGAGAAGACUGCGGGUUCGAGGCCCGUACGGAACG [A37C U59G], the yeast fitness was determined as 0.712.

With GUUCCGUUGGCGUAAUGGUAACGCGUCUCCCUCCUAGGGAGAUGACUGCGGGUUCGAGUCCCGUACGGAACG [A37G A43U], the yeast fitness came to 0.631.

On to GUUCCGUUGGCGUAAUGGUAACGCGUCUCCCUCCUAGGGAGACGACUGCGGGUUCGAGUCCCGUACGGAACG [A37G A43C], for which the yeast fitness stood at 0.89.

For the variant GUUCCGUUGGCGUAAUGGUAACGCGUCUCCCUCCUACAGAGAAGACUGCGGGUUCGAGUCCCGUACGGAACG [A37C G38A], the yeast fitness was found to be 0.636.

In the case of GUUCCGUUGGCGUAAUGGUAACGCGUCUCCCUCCUACGGAGAAGACUGCGGGUUCGAGUCCCGUACCGAACG [A37C G67C], the yeast fitness was 0.846.

As to GUUCCGUUGGCGUAAUGGUAACGCGUCUCCCUCCUACGGAGAAGACUGCGGGUUCGAGUCCCGUACAGAACG [A37C G67A], the yeast fitness is 0.696.

As for GUUCCGUUGGCGUAAUGGUAACGCGUCUCCCUCCUACGGAGAACACUGCGGCUUCGAGCCCCGUAUGGAACG [A37C G44C G52C U59C C66U], the yeast fitness is 0.574.
